Screens (PubChem)
OXTR agonist = human OXTR agonists, primary screen, fluorescence, CHO-OTR cells, Fluo-8 calcium; Oxytocin receptor (Homo sapiens), P30559; Fluo-8 calcium fluorescence; normalized: DMSO 0%, oxytocin 100%; activation, % at 3 µM; hit rate 0.32% among 320,000;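 active = activation above the mean of all tested compounds plus 3 SD, cutoff set per screening run, cut at about 20% in these data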;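 also: peak over basal fluorescence ratio from a 100 s FLIPR kinetic read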
Target sequence (P30559 whole entry, looked up): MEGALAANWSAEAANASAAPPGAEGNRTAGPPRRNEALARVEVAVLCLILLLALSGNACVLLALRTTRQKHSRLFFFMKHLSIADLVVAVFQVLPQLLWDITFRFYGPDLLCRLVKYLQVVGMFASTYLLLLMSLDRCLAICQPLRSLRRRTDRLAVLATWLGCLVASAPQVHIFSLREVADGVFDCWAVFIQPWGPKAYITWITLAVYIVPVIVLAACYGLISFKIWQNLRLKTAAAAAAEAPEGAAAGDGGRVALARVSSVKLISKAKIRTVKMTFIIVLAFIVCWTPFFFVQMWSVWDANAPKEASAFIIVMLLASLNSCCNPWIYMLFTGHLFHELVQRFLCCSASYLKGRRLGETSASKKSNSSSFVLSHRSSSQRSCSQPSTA
V1aR counter = agonists of human V1a receptor, primary screen, counter-screen for OXTR agonist project, fluorescence, CHO-V1R cells. Fluo-8 calcium fluorescence, agonist mode; 0% DMSO, 100% 3 nM vasopressin. activation, % at 3 µM. hit rate 0.25% among 320,000. AID 2797, 2010;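 active = activation above the mean activation of all tested compounds plus 3 SD, per screening run, cut at about 20% in these data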;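 also: signal is peak over basal fluorescence ratio across a 100 second FLIPR read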
OXTR potentiator = human OXTR potentiators, primary screen, fluorescence, CHO-OTR cells, Fluo-8 calcium; Fluo-8 calcium fluorescence, potentiator mode; 0% = oxytocin EC15, 100% = EC100; activation, % at 3 µM; hit rate 0.061% among 320,000; AID 2445, 2010;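 active = activation above that plate's cutoff, the mean activation of tested compounds plus 3 SD, cut at about 6.6% in these data, passing the limit was not always enough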;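 also: 100% uses oxytocin at 75 nM as the full agonist control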
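System: human OTR in CHO cells / Also added: sub-maximal oxytocin, roughly EC15 / Control set: EC15 oxytocin low, 75 nM oxytocin high / Schedule: 6 min compound pre-incubation at room temperature, 100 s kinetic read / Compound: single-point 3.0 µM / Replication: singlicate / Technique: Fluo-8 calcium dye fluorescence / Read-out basis: % activation of max/min ratio relative to oxytocin controls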
TAAR1 antagonist = human TAAR1 antagonists, primary screen, Fluo-8 calcium fluorescence, CHO RD-HGA16 cells; hit rate 1.5% among 360,000; Trace amine-associated receptor 1 (Homo sapiens), Q96RJ0; inhibition, % at 3 µM; antagonist;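 active = inhibition above a per-plate cutoff, the mean inhibition of test compounds on that plate plus 3 SD, cut at about 49% in these data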;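 also: 0% = DMSO plus EC80 beta-PEA response and 100% = DMSO alone without agonist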
Target sequence (Q96RJ0 whole entry, looked up): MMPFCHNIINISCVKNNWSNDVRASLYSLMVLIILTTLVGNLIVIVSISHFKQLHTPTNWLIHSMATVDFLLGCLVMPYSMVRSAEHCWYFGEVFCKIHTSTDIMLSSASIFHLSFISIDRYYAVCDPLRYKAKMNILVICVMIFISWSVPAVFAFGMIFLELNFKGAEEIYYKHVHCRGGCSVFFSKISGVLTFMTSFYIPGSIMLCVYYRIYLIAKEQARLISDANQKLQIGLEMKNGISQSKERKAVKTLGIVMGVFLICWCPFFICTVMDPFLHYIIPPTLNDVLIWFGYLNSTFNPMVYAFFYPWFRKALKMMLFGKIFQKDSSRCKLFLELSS
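Test system: CHO RD-HGA16 cells bearing hTAAR1 | Reagent: β-PEA, EC80 | Compound dosing: 3 µM, single point | Schedule: Dye loading 75 min at 37 °C, then 30 min room temperature | Signal: Calcium fluorescence with Fluo-8 | Evaluation: Percent inhibition of PEA-evoked calcium signal, max/basal emission ratio | Control set: DMSO-only wells and EC80 β-PEA-stimulated wells | Repeats: Singlicate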
TAAR1 agonist = human TAAR1 agonists, primary screen, Fluo-8 calcium fluorescence, CHO RD-HGA16 cells. hit rate 0.99% among 360,000. Trace amine-associated receptor 1 (Homo sapiens), Q96RJ0. activation, % at 3 µM. vehicle wells 0%, saturating PEA agonist 100%;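 active = activation above the mean activation of all test compounds in the run plus 3 SD, cut at about 38% in these data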
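System: CHO RD-HGA16 cells carrying human TAAR1 plus Gα16; Incubation: 17-24 h seeding, 75 min 37 °C dye, 30 min RT; Measured by: Fluo-8 fluorescence, 5 s baseline then 140 s kinetic read; Control set: DMSO and PEA EC100; Replication: single well for each compound.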
TAAR1 nonsel count = nonselective antagonists in TAAR1 counter-screen cells, counter-screen for hTAAR1 antagonist project, cell-based, fluorescence, calcium; hit rate 77% among 2,400; inhibition, % at 3 µM; shares compounds with TAAR1 antagonist; counterscreen cell line, antagonist mode; in the data active = inhibition above about 22%;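 also: CHO-Ga16 host cells stimulated with ATP at an EC80 level; 0% = agonist EC80 plus vehicle and 100% = vehicle without agonist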
TAAR1 ant conf = human TAAR1 antagonists, retest of hits, confirmation, cell-based, fluorescence. hit rate 40% among 2,400. TAAR1-expressing cells, fluorescence antagonist read-out. shares compounds with TAAR1 antagonist. AID 651785, 2012. inhibition, % at 3 µM; in the data active = inhibition above about 49%;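 also: CHO-Ga16 host cells challenged with agonist PEA near its EC80; 0% = agonist at EC80 plus vehicle and 100% = vehicle with no agonist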
Ga16 nonsel ag = calcium activation in Ga16-expressing cells, counter-screen for TAAR1 antagonist project, cell-based, fluorescence | shares compounds with TAAR1 antagonist | activation, % at 3 µM | hit rate 18% among 2,400 | AID 651953, 2012 | agonist counterscreen; in the data active = activation above about 12%;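 also: 0% = vehicle wells and 100% = saturating stimulus response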
TAAR1 ag counter = TAAR1 activation by candidate antagonists – cell-based, fluorescence, counter-screen for TAAR1 antagonist project | shares compounds with TAAR1 antagonist | hTAAR1 cell line, agonist mode | activation, % at 3 µM | hit rate 2% among 2,400; in the data active = activation above about 37%;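 also: CHO cells stably expressing TAAR1 with calcium dye readout; 0% = DMSO vehicle and 100% = full agonist response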
Active calls of the source: *; . = no result shown. Rows were chosen to be rich in hits. Some 2.3% of all compounds tested hit in one or more screens of this group.

SMILES | OXTR agonist | V1aR counter | OXTR potentiator | TAAR1 antagonist | TAAR1 agonist | TAAR1 nonsel count | TAAR1 ant conf | Ga16 nonsel ag | TAAR1 ag counter
CC(C)(C)OC(=O)C[C@H]1C/C=C\C[C@H](CC(=O)N(CCO)Cc2ccccc2)C(=O)N[C@@H](c2ccccc2)COC1=O | -1.0 | 0.3 | -8.0 | 55.9* | 21.5 | 30.4* | 44.0 | 9.3 | 5.5
Cc1ccc(Nc2nc(N3CCOCC3)c3ccccc3n2)cc1 | 1.8 | 2.8 | -4.3 | 23.9 | 31.7 | . | . | . | .
Cc1ccc(-c2cc(C(=O)Nc3ccccc3C(N)=O)c3ccccc3n2)o1 | -0.7 | 0.3 | -2.1 | 66.4* | 23.0 | 34.3* | 53.6* | 12.9* | 12.4
CCOC(=O)C1CCCN(c2c(C(=O)c3ccccc3)cnc3ccccc23)C1 (centres undefined) | -1.8 | -1.5 | -0.9 | 54.1* | 9.9 | 12.1 | 40.3 | 5.3 | 4.9
CCC1CCc2c(sc(NC(=O)c3cnccn3)c2C(N)=O)C1 (centres undefined) | 0.7 | 0.5 | -1.5 | -7.8 | 6.2 | . | . | . | .
CC(=O)Nc1cc(-c2ccc(CO)cc2)cn2c(-c3cccc(C(F)(F)F)c3)cnc12 | . | . | . | 69.6* | 13.2 | 36.3* | 50.6* | 9.6 | 15.1
CCOc1ccc(NC(=O)C(C)NS(=O)(=O)c2ccc(NC(C)=O)cc2)cc1 (centres undefined) | 1.1 | 1.0 | -0.2 | -2.4 | 0.7 | . | . | . | .
Cc1sc2ncnc(N3CCC(C(=O)Nc4cc(S(C)(=O)=O)ccc4Cl)CC3)c2c1C | 3.5 | 7.8 | -15.0 | 60.8* | 14.0 | 26.4* | 38.4 | 8.1 | 4.0
O=C(COc1ccccc1-c1ccccc1)NCCN1C(=O)S/C(=C\c2cccnc2)C1=O | 2.1 | 0.0 | -5.7 | 69.5* | 11.4 | 38.8* | 46.2 | 11.6* | 8.6
COc1ccc(-c2nc3cc([N+](=O)[O-])ccc3o2)cc1 | -0.2 | 0.6 | -6.3 | -18.4 | 1.5 | . | . | . | .
COc1cc(/C=C2\SC(=Nc3ccccc3)N(Cc3ccco3)C2=O)ccc1OC(C)C(=O)O (centres undefined) | -1.9 | 0.5 | 3.2 | -15.1 | 4.2 | . | . | . | .
Cc1c(Cl)cccc1N=C1NC(=O)CS1 | . | . | . | -14.4 | 0.6 | . | . | . | .
COc1ccc([N+](=O)[O-])cc1NC(=O)C(C)OC(=O)C1CCC1 (centres undefined) | -2.2 | -1.0 | -6.9 | -0.6 | -1.3 | . | . | . | .
O=C(Cc1ccccc1[N+](=O)[O-])N1CCc2ccccc2C1 | -1.2 | 0.8 | 2.9 | 5.7 | 6.2 | . | . | . | .
Cn1c(N)c(C(=O)COC(=O)c2ccc(F)cc2Cl)c(=O)n(C)c1=O | 3.6 | 7.4 | -4.3 | 6.8 | 27.6 | . | . | . | .
COc1ccc(-n2ncc3c(N4CCN(Cc5ccccc5)CC4)ncnc32)cc1 | -1.6 | 1.5 | -13.2 | 59.6* | 10.4 | 27.6* | 49.7* | 8.1 | 4.6
CC(O)[C@H]1CNC(=S)N1CCc1cccc(F)c1 (some centres undefined) | 0.1 | 0.3 | 5.6 | 3.3 | 3.7 | . | . | . | .
COc1ccc(/C=N/NC(=O)c2nc(-c3ccccc3)cc(-c3ccccc3)n2)cc1 | -0.4 | 0.4 | -3.0 | 56.0* | 15.5 | 25.2* | 42.4 | 5.2 | 3.8
COc1ccccc1NC(=O)Nc1nc(C(N)CCc2ccccc2)cs1 (centres undefined) | . | . | . | 8.8 | 8.4 | . | . | . | .
COc1cc(-c2[nH]ncc2CN2CCN(Cc3cccs3)CC2)cc(OC)c1OC | 0.1 | 0.4 | -4.5 | -10.9 | 3.3 | . | . | . | .
O=c1c(Cc2c(F)cccc2Cl)c(O)ccn1CCCN1CCOCC1 | 0.7 | 0.3 | -6.1 | 4.8 | 5.4 | . | . | . | .
CCc1cccc(NC(=O)CCC(=O)N2CCSc3ccccc32)c1 | 1.3 | 1.5 | -23.0 | 60.1* | 7.7 | 20.6 | 39.6 | 5.8 | 10.0
Cc1cccc(N2CCN(C3=NC(=O)/C(=C\c4cn[nH]c4-c4ccccc4)S3)CC2)c1 | 0.5 | 3.4 | -17.2 | 60.6* | 8.8 | 41.0* | 58.7* | 5.9 | 0.9
O=S(=O)(c1cccc(-c2n[nH]c(=S)n2-c2ccc(OC(F)(F)F)cc2)c1)N1CCOCC1 | 0.6 | 0.6 | -5.0 | -6.1 | 7.7 | . | . | . | .
Cn1cc(C(CO)Cc2ccccc2)c2ccccc21 (centres undefined) | 1.1 | 0.2 | 0.5 | -10.9 | 5.6 | . | . | . | .
SMILES | OXTR agonist | V1aR counter | OXTR potentiator | TAAR1 antagonist | TAAR1 agonist | TAAR1 nonsel count | TAAR1 ant conf | Ga16 nonsel ag | TAAR1 ag counter
COc1cc(/C=N/NC(=O)c2cc(-c3ccccc3)sc2N)cc(OC)c1OC | 3.5 | -1.3 | -5.5 | 72.7* | 15.9 | 32.1* | 49.5* | 13.5* | 14.6
O=C(Nc1nc(-c2nc3ccccc3s2)cs1)C1COc2ccccc2O1 (centres undefined) | -0.2 | 0.7 | -5.5 | 59.8* | -0.1 | 25.5* | 33.1 | 7.7 | 8.2
COc1ccccc1-c1cc(NC(C)=O)c2ncc(-c3cccc(C(F)(F)F)c3)n2c1 | . | . | . | 58.6* | 0.9 | 31.7* | 50.6* | 6.2 | 19.6
CCOc1ccc(-n2c(C)cc(/C=N/NC(=O)C(N)=O)c2C)cc1 | 0.4 | -0.9 | 1.5 | -25.8 | -1.1 | . | . | . | .
Cc1ccc(CN(c2ccc(C(=O)NCc3cccnc3)cc2)S(C)(=O)=O)cc1 | 6.5 | 4.3 | 4.7 | 9.0 | 11.8 | . | . | . | .
CN(C)CCNC(=O)C(=O)NCC1OCCN1S(=O)(=O)c1cc(F)ccc1F (centres undefined) | 0.6 | 0.3 | -2.6 | -12.3 | 2.8 | . | . | . | .
COc1cccc(-c2ncn(CCc3ccccc3OC)c2CC(C)C)c1 | . | . | . | 62.1* | 10.6 | 39.0* | 49.3* | 8.2 | 38.0*
COc1ccc(C(=O)NC(=S)N(C)C2CCCCC2)cc1Br | -1.1 | 0.1 | -9.7 | -38.4 | -0.6 | . | . | . | .
COc1ccccc1NS(=O)(=O)c1ccc(C)c(C(=O)NCC2CCCO2)c1 (centres undefined) | 0.9 | 0.1 | -2.3 | -9.4 | 3.2 | . | . | . | .
COc1cc(/C=N/NC(=O)c2cccnc2)ccc1OS(=O)(=O)c1cc(C)ccc1C | 2.9 | 2.0 | -13.4 | 63.9* | 25.1 | 31.6* | 57.2* | 13.9* | 11.8
